# In the library only some 2.7% were active in any assay of this set; here they are far more common.
# PAFAH1B3 inh: inhibitors of human PAFAH1B3. 340,000 compounds, 0.28% hits. recombinant PAFAH1B3, FP-rhodamine probe, fluorescence polarization. AID 492972. inhibition, % at 3.39 µM;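 active means inhibition above the screen-wide average of all tested compounds plus 3 SD, cut at about 25% in these data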;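 further: 0% = enzyme with DMSO only and 100% = wells lacking PAFAH1B3 protein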
# pPAFAH FP inh: inhibitors of human plasma PAF acetylhydrolase (pPAFAH). Q13093. recombinant pPAFAH, FP-rhodamine probe fluorescence polarization. 330,000 compounds, 1.5% hits. inhibition, % at 3.39 µM;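 active means inhibition above the mean inhibition across the screen plus 3 SD, cut at about 25% in these data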;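 further: inhibitors block binding of the rhodamine activity-based probe so polarization drops; 0% = enzyme with DMSO and 100% = wells lacking pPAFAH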
# PAFAH2 inh: PAFAH2 (human) inhibition; recombinant PAFAH2, FP-rhodamine activity probe, fluorescence polarization; inhibition, % at 3.39 µM; 340,000 compounds, 0.99% hits; AID 492956;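 active means inhibition above the mean over all tested compounds plus 3 SD, cut at about 30% in these data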;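 further: inhibitors block probe labeling of enzyme so polarization drops; 0% = enzyme with DMSO and 100% = wells lacking PAFAH2 protein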
# PAFAH1B2 inh: blocks human PAF acetylhydrolase 1b catalytic subunit 2 | P68402 | recombinant PAFAH1B2, FP-rhodamine activity probe, fluorescence polarization | inhibition, % at 3.39 µM | 340,000 compounds, 1.2% hits | AID 492953;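 active means inhibition above the mean of all tested compounds plus 3 SD, cut at about 24% in these data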;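 further: 0% = enzyme with DMSO and 100% = wells lacking PAFAH1B2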
# ASAP1 GAP inh: blocks human ASAP1-stimulated Arf1 GTP hydrolysis. Q9ULH1. GDP FP detection. inhibition, % at 16.5 µM. 360,000 compounds, 0.19% hits. AID 624377; in the data active means inhibition above about 25%;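 further: 0% = vehicle with enzyme and substrate and 100% = no enzyme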
# Target sequence (Q9ULH1 325-724 limits assumed): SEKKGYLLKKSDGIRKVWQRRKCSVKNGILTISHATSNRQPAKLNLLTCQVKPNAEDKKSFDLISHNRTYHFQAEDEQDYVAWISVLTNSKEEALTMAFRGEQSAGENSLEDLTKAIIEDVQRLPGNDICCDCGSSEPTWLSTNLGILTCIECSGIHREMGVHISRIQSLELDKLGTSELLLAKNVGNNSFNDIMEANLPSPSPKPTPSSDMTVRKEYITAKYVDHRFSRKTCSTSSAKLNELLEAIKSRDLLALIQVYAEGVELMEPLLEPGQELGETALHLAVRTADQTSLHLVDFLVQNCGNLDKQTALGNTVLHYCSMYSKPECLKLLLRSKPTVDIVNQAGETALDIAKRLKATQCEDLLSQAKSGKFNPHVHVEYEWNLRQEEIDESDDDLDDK
# ARFGAP1 inh: inhibits rat ARF GTPase activating protein 1; Arfgap1-stimulated ARF1 GTP hydrolysis, GDP FP detection; 360,000 compounds, 0.26% hits; inhibition, % at 16.5 µM; AID 651572;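 active means inhibition above a per-plate limit, mean inhibition of low control wells plus 3 SD, cut at about 25% in these data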;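 further: 0% = DMSO wells with enzyme and 100% = wells lacking Arfgap1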
# Target sequence (Q62848 1-136 limits assumed): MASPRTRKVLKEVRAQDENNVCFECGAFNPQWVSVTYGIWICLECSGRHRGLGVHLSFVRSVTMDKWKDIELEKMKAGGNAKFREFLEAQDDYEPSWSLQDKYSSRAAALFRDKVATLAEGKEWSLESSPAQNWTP
#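 Repeats: one replicate per compound; assay system: rat Arfgap1 catalytic domain, aa 1-136; times: enzyme reaction 120 min at 25 °C after 20 min preincubation; detection: FP of antibody-bound GDP Alexa 633 tracer, ex 620/em 688 nm; benchmarks: high control wells lacking Arfgap1, low control full reaction with DMSO; reagent: human ARF1(Δ1-17)-GTP substrate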
# * = called active by the depositor; / = no result shown.
SMILES,PAFAH1B3 inh,pPAFAH FP inh,PAFAH2 inh,PAFAH1B2 inh,ASAP1 GAP inh,ARFGAP1 inh
Cc1cccc(NC(=O)CNC(=O)CN2CCN(C)CC2)c1C,3,-2,-2,-1,-1,-16
CN(C)c1cccc(/C=C(\C#N)c2ccccc2)c1,8,34*,-5,6,13,-3
N#CC1(NC(=O)COC(=O)C2=COCCO2)CCCCC1,32*,3,92*,19,10,17
Cc1cc(C(=O)N2CCC2(C)C(=O)O)c(C)o1 (stereo not drawn),/,/,/,/,-3,1
N#Cc1c(NC(=O)Cn2cnc3ccccc3c2=O)oc(-c2ccccc2)c1-c1ccccc1,6,16,2,29*,-6,-9
O=C(N/N=C/c1cc([N+](=O)[O-])ccc1O)NC12CC3CC(CC(C3)C1)C2,10,19,23,88*,-12,1
O=C(COC(=O)CCSc1ccccc1)Nc1cc(F)ccc1F,8,9,-1,32*,-3,3
CCN(CC)C(=O)c1c[nH]c2ccc(S(=O)(=O)Nc3cc(C)cc(C)c3)cc2c1=O,5,29*,0,7,9,9
CC(C)Cn1c(C23CC4CC(CC(C4)C2)C3)n[nH]c1=S,-1,-2,5,28*,-11,0
O=C(/C=C/c1ccc(-c2ccccc2)o1)c1ccccc1,8,27*,6,-1,-1,13
CNC(=O)C[C@@H]1CC[C@@H]2[C@H](COC[C@H](O)CN2S(=O)(=O)c2ccccc2Cl)O1,/,/,/,/,-10,-2
CCOc1cc(CNCCO)cc(Br)c1OCc1ccccc1Cl,8,16,-4,-1,-4,0
O=C(O)c1ccc(N=N/C(=N\Nc2ccc(C(=O)O)cc2)c2ccccc2)cc1,-2,27*,6,3,-11,7
Cc1ccc(OC(=O)N(C)C[C@H]2OCc3cn(nn3)CCCC(=O)N([C@@H](C)CO)C[C@@H]2C)cc1,/,/,/,/,-10,4
OC(c1ccccc1)(c1ccccc1)C1CCN(CCCOc2cccc(C(F)(F)F)c2)CC1,/,/,/,/,-10,-10
O=C1S/C(=C\C=C\c2ccco2)C(=O)N1c1ccccc1,-3,26*,6,-3,5,5
Oc1c(Cl)cc(Cl)cc1C=Nc1ccc(N2CCOCC2)cc1,6,13,-5,5,-11,-8
Cc1ccccc1OCCn1cc(C(=O)O)c2ccccc21,10,5,3,24*,-4,-5
O=c1[nH]c(=S)n(C2CCCCC2)c(O)c1C=NCCN1CCOCC1,4,7,4,29*,-5,-7
Cc1ccc(CN2CC=CCS2(=O)=O)cc1,/,/,/,/,15,0
O=C1OC2C(O)COC23OC(O)CCC13O (stereo not drawn),/,/,/,/,-4,-9
N=c1c(S(=O)(=O)c2ccc(Br)cc2)cc2c(=O)n3ccccc3nc2n1Cc1ccco1,6,27*,6,4,-5,3
CN[C@H]1C[C@H]2c3[nH]c4c(-c5ccc6c(c5)OCO6)cccc4c3CCN2C(=O)[C@H]1[C@H](C)O,/,/,/,/,6,5
Cc1ccc(NS(=O)(=O)c2ccc3c(c2)NC(=O)CCS3)c(C)c1,8,30*,9,13,-3,-1
Cc1ccc(C(=O)c2ccccc2C(=O)OCC(=O)N2CCCC2)cc1,4,-7,1,1,-3,-2
SMILES,PAFAH1B3 inh,pPAFAH FP inh,PAFAH2 inh,PAFAH1B2 inh,ASAP1 GAP inh,ARFGAP1 inh
COc1cccc(/C=C2/Sc3ccc(C(=O)NCCN4CCCC4)cc3NC2=O)c1,3,34*,-8,-1,24,18
Clc1ccc(OCc2nc(-c3ccncc3)no2)cc1,6,-2,8,27*,-4,1
O=C(CNC1CCCCCC1)Nc1ccc(N2CCCC2)cc1,/,5,/,/,/,/
CN(Cc1ccccc1)C(=O)COC(=O)c1ccc2ccccc2n1,5,25*,5,5,1,-2
C=CCn1c(SCc2ccc(Cl)cc2)nc2c1c(=O)[nH]c(=O)n2C,8,2,6,25*,3,-5
CCCNC(=O)COc1ccc(S(=O)(=O)Nc2ccc(C)cc2)cc1,0,30*,-5,7,-11,-11
O=C(COC(=O)c1cccc(Oc2ccccc2)c1)NCc1ccco1,-5,34*,36*,1,2,-10
Cc1ccc(S(=O)(=O)CCC(=O)NCCN2C(=O)S/C(=C/c3ccc(F)cc3)C2=O)cc1,4,5,6,33*,16,4
Cc1ccc(S(=O)(=O)N2CCN(C(=O)COc3ccc(-c4nnco4)cc3)CC2)cc1,-4,6,1,7,-11,1
CCn1c2ccccc2c2cc(NC(=O)CSc3nnc(-c4ccc(OC)c(OC)c4)n3N)ccc21,-1,13,1,-3,3,1
O=C(Nc1ccc(Cl)cc1)OCC12COCN1COC2,/,/,/,/,-4,-2
CCc1ccc(C2CC(c3ccc(C)cc3)Nc3nc(N)nn32)cc1 (stereo not drawn),1,-7,3,25*,-6,4
COC(=O)c1cccc(S(=O)(=O)N2CCC(C)CC2)c1,-5,8,-3,26*,-4,-14
COC(=O)c1ccccc1NC(=O)/C=N/O,20,2,8,5,7,0
Nc1ncnc(N)c1NC(=O)c1ccccc1,/,/,/,/,1,-5
O=C1C=CC2=C3c4cc(O)c(O)cc4CC3(O)COC2=C1O (stereo not drawn),36*,/,85*,19,-1,11

# Screening results: PubChem BioAssay, The Scripps Research Institute Molecular Screening Center
